Screening data (PubChem BioAssay)
UPR XBP1 act: activators of adaptive XBP1 UPR arm, primary screen, cell-based, CHO-XBP1 luciferase reporter, luminescence, uHTS; IRE1-XBP1 UPR activation; percent of tunicamycin response, DMSO as zero; 330,000 tested, 0.33% active; activation, % at 20 µM;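 active means versus positive control, 20 µM dose yields 30% or more activation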;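 further: 100% = tunicamycin at 10 µg/mL and 0% = DMSO only wells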
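Signal: luciferase luminescence; Assay system: CHO-XBP1 luciferase reporter cells; Amount: one thousand reporter cells per well; Dosing: 20 µM single concentration, DMSO 1%; Benchmarks: high control tunicamycin 10 µg/mL final, low control DMSO vehicle only; Schedule: 6 h compound exposure at 37 °C, 5% CO2; Evaluation: percent activation relative to tunicamycin reference.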
CHOP UPR activ: activators of apoptotic CHOP UPR arm, primary screen, cell-based, CHO-CHOP luciferase reporter, luminescence, uHTS; 330,000 tested, 0.34% active; activation, % at 10 µM; UPR activation; percent of tunicamycin response over DMSO baseline;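 active means at 10 µM dose, activation of 40% or more, normalized to positive control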;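 further: 100% = tunicamycin at 10 µg/mL and 0% = DMSO alone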
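Test system: CHO-CHOP cells, stable luciferase reporter of PERK-eIF2a-CHOP signalling | Quantity: 500 CHO-CHOP cells per well | Buffer or medium: F12 plus 10% serum | Compound dosing: 10 µM single point, 0.5% DMSO | Schedule: 6 h compound treatment, 37 °C | Signal: Luciferase luminescence | Control set: Tunicamycin high control, DMSO low control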
TbMetRS inhib: T. brucei MetRS inhibitors, primary screen, biochemical, luminescence. methionyl-tRNA synthetase (Trypanosoma brucei brucei). purified T. brucei MetRS, ATP depletion, Kinase-Glo luminescence. inhibition, % at 11.9 µM. 360,000 tested, 0.4% active. AID 624268, 2012;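 active means inhibition above a per-plate cutoff of the control wells' mean inhibition plus 3 SD, cut at about 5.5% in these data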;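 further: 0% = DMSO wells median and 100% = median of wells with control inhibitor compound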
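technique = Kinase-Glo luminescence, ATP depletion format | system = purified MetRS (methionyl-tRNA synthetase) enzyme from Trypanosoma brucei | timing = 15 min preincubation, 2 h reaction, all 25 °C | evaluation = percent inhibition versus plate control medians | dosing = single dose, 11.9 µM final nominal, 0.9% final DMSO | also added = substrates ATP, L-methionine and bulk Escherichia coli tRNA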
V-ATPase pH: regulators of yeast V-ATPase proton pumping, primary screen, pHLuorin cytosolic pH fluorescence. S. cerevisiae. response, % at 10 µM. 350,000 tested, 0.37% active; in the data active means response mostly above about 7.3%, no sharp cut-off; inactive means mostly below about 5.4%; further: actives read high
CHOP inh: inhibitors of CHOP promoter induction, primary screen, cell-based, unfolded protein response, luciferase reporter; CHO-K1 CHOP-promoter luciferase, tunicamycin-induced, 15-18 h; 220,000 tested, 3.8% active; inhibition, % at 10 µM;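 active means compounds that reduced the stress-induced luciferase reporter signal by more than about 70% of percent inhibition, limit read from the data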;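 further: 0% = tunicamycin plus vehicle and 100% = wells without tunicamycin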
* = called active by the depositor; . = not tested or not shown. Many of the other results were omitted from the sample, so hits are more common in it than they were.

SMILES	UPR XBP1 act	CHOP UPR activ	TbMetRS inhib	V-ATPase pH	CHOP inh
Cc1ccc2nc(NC(=O)c3ccccn3)sc2c1	-10.5	9.0	-0.6	3.5	97.0*
Cc1ccc(/C=C2\Sc3ccccc3C2=O)s1	3.6	3.1	-0.2	-8.7	70.4*
CC(=O)c1ccc(NC(=O)N[C@@H](CC(C)C)C(=O)O)cc1	-3.7	0.5	0.1	2.4	72.3*
COc1ccc(NC(=O)CS(=O)(=O)Cc2nc(-c3ccc(C)cc3)oc2C)cc1	-1.9	-0.4	-0.1	-2.0	.
CCCCC1=CC2=C(c3ccco3)C(=O)C(C)(OC(=O)c3ccc(OC)cc3)C(=O)C2=CN1Cc1ccc(OC)cc1 (stereo not drawn)	0.3	4.6	.	.	-2.0
CCOc1ccc(C(=O)NCC(=O)OCc2c(C)noc2C)cc1OCC	-2.3	-1.1	0.1	13.1*	-3.4
Cc1ccc(C)c(OCCC(=O)OCC(=O)N2CCN(S(=O)(=O)c3ccc(Cl)cc3)CC2)c1	-4.0	0.6	-0.2	-1.2	.
CCOC(=O)c1ccc(N2C(=O)C(O)=C(C(C)=O)C2c2ccc([N+](=O)[O-])cc2)cc1 (stereo not drawn)	-6.6	0.4	-1.0	-0.6	.
CCOC(=O)Nc1ccc(Oc2ccccc2)cc1	7.9	2.1	0.2	1.2	73.5*
CN(Cc1ccccc1)C(=O)C1CCN(S(=O)(=O)c2ccc(-n3cnnn3)cc2)CC1	-4.4	-0.5	0.3	2.4	.
Cc1ccc(-n2c(SCC(=O)N/N=C/c3c(C)nn(-c4ccccc4)c3C)nc3ccccc3c2=O)cc1	1.7	4.1	-0.2	-0.9	-28.7
COc1ccc(CN2CCN(CC(O)Cn3c4ccccc4c4ccccc43)CC2)cc1 (stereo not drawn)	4.0	-0.6	0.1	-3.7	68.7
Cc1cc(C)cc(NC(=O)Cn2c(=O)oc3cc(S(=O)(=O)N4CC(C)CC(C)C4)ccc32)c1 (stereo not drawn)	-4.4	1.9	-0.1	3.2	82.7*
CC(C)(C)CC(=O)NC(=S)NCCc1ccccc1	2.7	2.6	-0.5	1.0	70.2*
CC(=O)c1ccc(NC(=O)c2cc(Cl)sc2Cl)cc1	0.6	6.5	0.5	3.8	-59.8
CCC(C)[C@H]1CNC(=S)N1CCC12CC3CC(CC(C3)C1)C2 (stereo partly drawn)	-2.6	0.9	0.5	-0.4	80.5*
CC(/C=N/NC(=O)c1cc(-c2cccs2)[nH]n1)=C\c1ccccc1	7.1	-0.3	0.2	1.0	90.8*
c1ccc(N2CCN(c3nc4ccccc4n4cnnc34)CC2)cc1	7.0	1.0	0.4	-1.5	55.2
c1ccc(-c2nc3nonc3nc2-c2ccccc2)cc1	2.7	0.9	0.7	7.4	84.9*
CCCOc1ccccc1Cn1c(=O)oc2ccc(C)cc21	-3.4	-1.3	-0.4	3.7	80.8*
Clc1ccc(/C=N/Nc2ncnc3ccccc23)cc1Cl	6.9	1.4	0.2	0.8	86.0*
Cc1ccc(Cl)cc1N1CCN(C(=O)CSc2nnc3n2C(C)(C)Cc2ccccc2-3)CC1	7.2	8.7	-0.4	3.1	81.1*
CCOC(=O)C1(C(=O)OCC)NC(=O)CC1CC(C)C (stereo not drawn)	.	.	-0.3	5.7	.
COc1ccc(C2=CC(c3ccc(F)cc3)n3nnnc3N2)cc1 (stereo not drawn)	-0.1	-1.3	-1.3	-0.2	46.5
CCOC(=O)c1nnc(-c2cccs2)nc1Oc1ccc(Cl)cc1	11.1	2.8	-0.4	-1.6	33.2
SMILES	UPR XBP1 act	CHOP UPR activ	TbMetRS inhib	V-ATPase pH	CHOP inh
O=C(Nc1nc2ccc(F)cc2s1)c1cccc(S(=O)(=O)N2CCc3ccccc32)c1	-0.3	3.2	-0.7	-0.6	27.0
CCc1ccc(CNC(=O)Cc2ccc(NC(=O)C3=C(C)OCCS3)cc2)cc1	4.7	2.4	-0.4	-3.7	.
CCc1ccc(CCC(=O)Nc2sc(C)c(C)c2C(=O)OC)o1	-2.4	-0.5	-1.6	0.1	83.0*
CCCCCCCCCC(=O)N/N=C/c1ccc(C)s1	-1.0	-1.8	0.4	1.2	94.5*
O=C(O)c1ccc(N/N=C/c2cc(Br)cs2)cc1	-8.2	-5.3	-0.2	1.8	.
CCCNC(=O)NC(=O)COC(=O)c1oc2ccc(OCC)cc2c1C	0.3	0.6	-0.3	-4.4	72.4*
